Measured values: ChEMBL document CHEMBL5154945, “Discovery and Optimization of Pyrrolopyrimidine Derivatives as Selective Disruptors of the Perinucleolar Compartment, a Marker of Tumor Progression toward Metastasis” (J Med Chem, 2022)
Activity calls are given as the source filed them. The calls are words filed in the database; no cut-off is given here.

How the values were obtained:
PC-3M [1] = experiment: Inhibition of cell migration at human PC-3M cells measured after 5 days by Hoechst 33342 staining based microscopic method; format: functional; conditions: 120 h
PC-3M [2] = experiment: Antiproliferative activity against human PC-3M cells expressing PTB/GFP fusion protein assessed as cell growth inhibition and measured every four hrs for 130 hrs by IncuCyte zoom live cell analysis; format: functional, cell-based
Outline: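 PC3M-PTB1-GFP cells in DMEM/10% FBS, seeded at 1.25×10^4 cells/ml and left overnight at 37 °C, 5% CO2. Compound added to give 11 final concentrations, 10 nM to 20 μM. Brightfield images taken every 4 h for about 130 h; percent confluence measured.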

[3] = Permeability of the compound at pH 7.4 incubated for 30 mins by UV plate reader based PAMPA assay; conditions: pampa, pH 7.4, 0.5 h
PC-3M [4] = experiment: Anticancer activity in human PC-3M cells expressing PTB/GFP fusion protein assessed as perinucleolar compartment disassembly and measured after 24 hrs by Hoechst 33342 staining based microscopic method; format: functional, cell-based; conditions: read-out: IC50
Outline: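 Imaged by high-content microscopy. Nuclei with PNC spots ≥3 and >0 scored positive. PNC prevalence % = PNC-positive nuclei/total nuclei ×100, normalized to DMSO (0% activity) and 0% PNC (−100%). IC50 from concentration-response.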

[5] = Microsomal stability in CD1 mouse liver microsomes assessed as half life measured upto 60 mins in presence of NADPH by LC-MS analysis; conditions: mouse, microsomes, 1 h

Row | permeability [3] | IC50 (PC-3M [4]) [µM] | t1/2 [5] [min] | SMILES | AC50 (PC-3M [1]) [µM] | Activity (PC-3M [2])
1 | – | – | – | O=C(Nc1cccnc1)c1cccs1 | 1.98 | –
2 | 1729 10^-6 cm/s | > 20 | 5.2 | N=c1c2c(-c3ccccc3)cn(Cc3ccccc3)c2ncn1C1CCOCC1 | – | Active
